# Screening results deposited in PubChem BioAssay by several laboratories.
# An excerpt weighted towards active compounds, which were near 2.2% of everything screened.
# HTR2A ag = activates the mouse 5-HT2A serotonin receptor | P35363 | CHO-K1 mHTR2A beta-arrestin complementation, luminescence; percent of 30 µM serotonin response | activation, % at 7.6 µM | 0.66% of 360,000 active;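 active = activation above a run cutoff, the mean activation of all tested compounds plus 3 SD, cut at about 14% in these data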;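 note: 0% = plate median of compound wells and 100% = 30 µM serotonin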
# Target sequence (P35363 whole entry, looked up): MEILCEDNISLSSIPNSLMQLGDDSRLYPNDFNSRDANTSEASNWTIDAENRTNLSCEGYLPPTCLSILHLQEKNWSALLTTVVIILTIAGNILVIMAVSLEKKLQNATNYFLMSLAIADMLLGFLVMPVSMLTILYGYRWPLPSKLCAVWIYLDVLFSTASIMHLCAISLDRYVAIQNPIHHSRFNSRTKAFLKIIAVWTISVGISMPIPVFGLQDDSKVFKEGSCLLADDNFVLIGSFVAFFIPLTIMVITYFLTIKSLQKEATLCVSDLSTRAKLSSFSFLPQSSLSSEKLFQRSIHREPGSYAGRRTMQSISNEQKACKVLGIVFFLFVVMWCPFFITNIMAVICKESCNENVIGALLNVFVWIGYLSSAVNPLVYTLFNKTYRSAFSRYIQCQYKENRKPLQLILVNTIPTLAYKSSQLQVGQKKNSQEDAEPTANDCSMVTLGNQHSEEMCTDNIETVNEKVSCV
# APJ agonist = activates the human apelin receptor APJ; P35414; CHO-K1 APJ PathHunter beta-arrestin, luminescence; 0% DMSO wells, 100% apelin; activation, % at 20 µM; 0.11% of 330,000 active; AID 2520;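 active = activation more than six SD over the plate average, tested at 20 µM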;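 note: 0% = DMSO alone and 100% = apelin-13 at 10 nM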
#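 Test system – PathHunter CHO-K1 APJ (AGTRL-1) beta-arrestin reporter cells · Input – 1000 cells/well · Compound – single test compound dose, 20 µM final, 1% DMSO · Times – compound stimulation 90 min at 25 °C, detection 60 min · Technique – beta-gal luminescence · Read-out basis – APJ–arrestin association signal · Control set – negative DMSO alone, positive Apelin-13 at 10 nM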
# CXCR6 block = blocks human CXCR6 beta-arrestin recruitment; O00574; CHO-K1 PathHunter CXCR6 beta-arrestin, luminescence; inhibition, % at 20 µM; 0.36% of 360,000 active; AID 602244; in the data active = inhibition above about 34%, passing the limit was not always enough;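 note: antagonist mode with CXCL16 agonist at 10 nM final; 0% = 10 nM CXCL16 with DMSO and 100% = unstimulated wells without agonist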
# CCR6 antag = blocks CCL20-driven beta-arrestin recruitment at human CCR6 | CHO-K1 CCR6 PathHunter beta-arrestin, luminescence, CCL20-stimulated | inhibition, % at 20 µM | P51684 | AID 493098 | 0.49% of 340,000 active;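 active = compounds whose inhibition of the agonist-driven luminescence signal at 20 µM reaches about 50%, limit read from the data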;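 note: cells stimulated with CCL20 at 14 nM final; plate controls were DMSO with CCL20 for no effect and DMSO without agonist for full effect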
# EBI2 block = blocks human EBI2 receptor beta-arrestin signaling. EBI2 beta-arrestin recruitment, luminescence, 7a,25-OHC stimulated. inhibition, % at 5 µM. 0.81% of 360,000 active; in the data active = inhibition above about 38%;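 note: enzyme fragment complementation signal reports receptor beta-arrestin coupling in cells; 0% = agonist plus DMSO wells and 100% = wells without agonist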
# APJ antag = antagonists of human APJ apelin receptor. P35414. CHO-K1 APJ beta-arrestin complementation, luminescence. inhibition, % at 20 µM. 0.32% of 330,000 active;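 active = inhibition above about 40% at 20 µM, limit read from the data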;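 note: cells challenged with 10 nM apelin-13 agonist together with compound; plate controls were apelin-13 plus DMSO wells for no effect and DMSO wells lacking apelin-13 for full effect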
# APJ antag conf = confirmation of human APJ apelin receptor antagonists; 66% of 950 active; APJ beta-arrestin recruitment, luminescence, antagonist mode; inhibition, % at 20 µM; shares compounds with APJ antag; AID 2766; in the data active = inhibition above about 50%
# CXCR6 confirm = CXCR6 antagonism confirmation, single concentration. inhibition, % at 20 µM. 65% of 700 active. CHO-K1 CXCR6 PathHunter beta-arrestin, luminescence. shares compounds with CXCR6 block. AID 602409;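 active = mean inhibition over four retests above 40%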;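 note: receptor stimulated with 10 nM CXCL16 agonist; beta-galactosidase fragment complementation upon beta-arrestin recruitment to receptor; plate controls were CXCL16 plus DMSO for no effect and DMSO without CXCL16 for full effect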
# MOR ag counter = activates human mu opioid receptor in HTR2A counterscreen. shares compounds with HTR2A ag. AID 624380. U2OS OPRM1 beta-arrestin PathHunter, luminescence; DMSO 0%, DAMGO 9.3 µM 100%. 5.3% of 2,300 active. activation, % at 9.3 µM;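 active = mean activation above the mean of DMSO-only wells plus 3 SD, cut at about 0.5% in these data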
# HTR2A ag conf = confirmation of mouse HTR2A serotonin receptor agonists; CHO-K1 PathHunter beta-arrestin recruitment, luminescence; DMSO 0%, 30 µM serotonin 100%; activation, % at 7.6 µM; 19% of 2,300 active; shares compounds with HTR2A ag;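 active = mean activation across triplicates above the hit threshold derived in the original primary screen, cut at about 15% in these data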
# An asterisk follows results filed as active; nt = not tested or not shown; ! = not active in a repeat.
SMILES,HTR2A ag,APJ agonist,CXCR6 block,CCR6 antag,EBI2 block,APJ antag,MOR ag counter,HTR2A ag conf,others
C=C1C(=O)O[C@@H]2C[C@@H](C)[C@@H]3C=CC(=O)[C@@]3(C)[C@@H](OC(=O)CC(=O)O[C@H]3[C@@H]4C(=C)C(=O)O[C@@H]4C[C@@H](C)[C@@H]4C=CC(=O)[C@]43C)[C@H]12,-8.6,-8.9,91.6*,98.1*,50.7*,82.8*,nt,nt,APJ antag conf=115.3*;CXCR6 confirm=100.3*
C=C(C)Cn1c(=O)n(CC2CS2)c2ccccc21 (stereo not drawn),1.7,-2.6,-21.8,2.4,-5.2,4.3,nt,nt,
CCOP(=O)(OCC)C(O)c1ccccc1 (stereo not drawn),15.8*,3.6,-12.2,10.6,-9.1,-2.3,-0.6,-4.5,
O=c1[nH]c2ccccc2n1C1CCN(C(CCc2ccccc2)c2nnnn2C2CCCCC2)CC1 (stereo not drawn),0.8,nt,3.1,nt,-2.2,nt,nt,nt,
CN(C)C(=O)Oc1ccc(OC(=O)c2ccccc2)cc1,6.5,0.1,-4.8,2.9,-8.2,8.4,nt,nt,
CCCCCn1c(NC(=O)c2ccco2)c(C(=O)OCC)c2nc3ccccc3nc21,-1.0,-10.5,-3.9,38.4,19.6,49.2*,nt,nt,APJ antag conf=27.7
COc1ccc(CCNCc2cccn2C)cc1OC,25.1*,-1.5,2.6,10.9,-7.3,5.4,-0.7,13.8,
CCCCCN1C(=O)c2cc(OC)ccc2[C@@]2(C(=O)OCC)Cc3cc(OC)ccc3[C@@H]12,-5.4,nt,8.4,nt,32.5,nt,nt,nt,
Fc1cccc(-c2ccc3c(c2)CN(c2cccc(Cl)c2)Cc2cnnn2-3)c1,10.8,nt,7.0,nt,19.2,nt,nt,nt,
C[C@]12CCC(OC(=O)CCC(=O)O)CC1=CCC1C2CC[C@]2(C)C(=O)CCC12 (stereo partly drawn),-2.4,0.5,4.3,0.8,-9.1,0.8,nt,nt,
COc1ccc(CCNCc2sccc2C)cc1OC,32.2*,-0.8,-2.9,-2.0,0.1,4.1,-0.4,9.1,
N#Cc1c(Br)n(C2OC(CO)C(O)C2O)c2ncnc(N)c12 (stereo not drawn),50.9*,nt,-5.9,1.4,-6.8,nt,-0.4,100.1*,
COc1cc(CC(C)N)c(OC)cc1I (stereo not drawn),69.7*,-0.5,2.8,-0.3,-1.1,11.3,-0.3,38.8*,
C=C1C(=O)O[C@@H]2C[C@@H](C)[C@@H]3C4OC4C(=O)[C@@]3(C)[C@@H](O)[C@H]12 (stereo partly drawn),-10.1,1.5,33.9,28.8,42.0,42.4*,nt,nt,APJ antag conf=41.9
COC(=O)C1=C(C(=O)OC)SC2(S1)C(C(=O)OC)=C(C(=O)OC)Sc1c2ssc1=O,4.5,nt,68.2*,85.6*,-11.8,nt,nt,nt,CXCR6 confirm=55.7*
Cn1c(O)c(C(=O)c2ccccc2)c(=O)n(C)c1=O,17.6*,-1.7,-14.5,-17.9,-2.4,-2.2,-0.4,-0.7,
CCc1ccc(CN2CCN(C(=O)Cc3ccccc3)CC2)cc1,-0.2,-2.2,2.3,16.9,1.8,3.9,nt,nt,
COCCCn1c(N)c(C(=O)OCCOC)c2nc3ccccc3nc21,2.5,-9.0,-5.2,12.9,12.5,10.0,nt,nt,
CN1CCN(C(=O)Cc2ccccc2)CC1,20.3*,-2.1,-4.8,2.4,0.1,11.2,-0.8,0.7,
COc1ccc(OC(=O)N(C)C[C@@H]2OCc3cnnn3CCCC(=O)N([C@H](C)CO)C[C@@H]2C)cc1,5.5,nt,89.8*,nt,-6.4,nt,nt,nt,CXCR6 confirm=4.4
COc1ccc(-n2nnnc2C(c2cccs2)N2CCC3(CC2)C(=O)NCN3c2ccccc2)cc1 (stereo not drawn),-2.4,nt,9.8,nt,-3.1,nt,nt,nt,
O=C(Oc1c(Cl)cc(Cl)c2ccccc12)N1CCCCC1,14.6*,2.1,-11.4,13.2,15.1,-11.6,0.2,5.5,
COc1ccc(C(=O)C2CCCN(CCO)C2)c(C)c1 (stereo not drawn),-3.0,-2.3,13.5,-3.0,1.4,111.0*,nt,nt,APJ antag conf=26.4
c1ccc2c(CN3CCCCC3)c[nH]c2c1,4.3,-5.2,-1.6,-1.6,-3.9,8.4,nt,nt,
CCC(C)(O)C(=O)OC1C(=O)OC2CC3C(C)=CC(O)C(O)C3(C)C3C4(O)OCC23C1C(C)C4O (stereo not drawn),-5.8,nt,-3.8,nt,1.0,nt,nt,nt,
SMILES,HTR2A ag,APJ agonist,CXCR6 block,CCR6 antag,EBI2 block,APJ antag,MOR ag counter,HTR2A ag conf,others
CNc1ccc2oc(C[C@H]3O[C@@]4(CC[C@H]3C)O[C@H]([C@H](C)C(=O)c3ccc[nH]3)[C@H](C)C[C@H]4C)nc2c1C(=O)O,-5.6,2.2,74.8*,54.9*,20.4,64.8*,nt,nt,APJ antag conf=61.1*;CXCR6 confirm=69.3*
O=C(NCCN1CCC2(CC1)C(=O)NCN2c1cccc(F)c1)c1ccc2ccccc2c1,-5.6,nt,7.0,nt,2.8,nt,nt,nt,
CN1C[C@H](CO)C[C@@H]2c3cccc4[nH]cc(c34)C[C@H]21,23.1*,-3.8,1.3,-0.5,3.2,0.1,-0.2,112.8*,
N#CC12CNCC1CN=N2 (stereo not drawn),22.5*,nt,3.3,5.2,-6.8,nt,-0.4,3.5,
COc1ccc2c(c1O)-c1c(OC)c(OC)cc3c1[C@H](C2)N(C)CC3,-3.0,-1.4,-4.3,-2.3,-4.8,-5.3,nt,nt,
COc1ccc(CCNCc2ccc(C)s2)cc1OC,15.5*,-1.3,-5.2,0.0,5.2,-20.4,-0.4,-1.2,
COc1ccc(C2CC(c3c(O)n(CCc4ccccc4)c(=O)[nH]c3=O)=NN2)cc1OC (stereo not drawn),-1.5,-13.2,89.5*,104.4*,0.4,3.6,nt,nt,CXCR6 confirm=104.4*
CC(C)(C)C(=O)N1Cc2cc(-c3ccccc3)ccc2-n2nncc2C1,-2.6,nt,-4.8,nt,4.3,nt,nt,nt,
O=C(Cc1ccccc1)N1CCN(Cc2ccccc2Cl)CC1,21.7*,1.3,-2.3,14.7,3.5,3.2,-0.7,2.0,
COc1ccc(C(c2nnnn2-c2ccc3c(c2)OCCO3)N2CCC3(CC2)C(=O)NCN3c2ccccc2)cc1 (stereo not drawn),-2.2,nt,-2.0,nt,2.9,nt,nt,nt,
CCCN1CCO[C@@H]2c3cc(O)ccc3OC[C@H]21,57.6*,1.4,5.5,16.4,9.6,18.6,-0.7,160.9*,
Cc1cccc(C)c1-n1nnnc1C(c1cccs1)N1CCC(n2c(=O)[nH]c3ccccc32)CC1 (stereo not drawn),3.9,nt,13.6,nt,12.6,nt,nt,nt,
